Here are results for 45 molecules from ChEMBL document CHEMBL3632518, “Synthesis and anti-HCV determinant motif identification in pyranone carboxamide scaffold” (Bioorg Med Chem Lett, 2015).

Each structure is given as a SMILES string.

The test system of one series is Hepatitis C virus. The series is described as follows: Antiviral activity against HCV genotype 1b infected in human HuH7 cells after 3 days by luciferase reporter gene assay. In kind it is functional, organism-based, Hepacivirus hominis. The settings on record: Huh-7, 72 h. In outline: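 Huh-7 cells carrying self-replicating subgenomic genotype 1b HCV replicon with luciferase reporter (LucNeo#2), kept in DMEM high glucose plus 10% heat-inactivated FBS and 1 mg/ml G418. Seeded at 5×10^3 cells/well without G418 with various compound concentrations (DMSO stocks, 20 mM or higher); 37°C, 3 days. Cells PBS-washed, lysed, luciferase read by luminometer. EC50 from inhibition of luciferase activity.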
In general terms: Reporter assays use an easily measured gene product as a stand-in for the process of interest.

Series [1] in a line: Cytotoxicity against human HuH7 cells after 3 days by tetrazolium dye method. The series is classed as cell-based, Huh-7. In outline: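 LucNeo#2 replicon-bearing Huh-7 cells, 5×10^3 cells/well, grown without G418 with various compound concentrations at 37°C for 3 days. Viable cell number measured by water-soluble tetrazolium dye (Tetracolor One) method. CC50 taken as concentration reducing viable cell number by 50%.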

For orientation: EC50 means the concentration at which the effect is half-maximal. Usually CC50 stands for the concentration that lowers cell viability or growth by half. High values mean lower toxicity to the cells, low ones greater toxicity to the cells.

With `O=C(Nc1ccc(F)cc1)c1c(NO)cc(-c2cccs2)oc1=O`, it took 0.65 µM to reach a half-maximal effect in the series on Hepatitis C virus (EC50). This molecule also returned a CC50 at 72 h in series [1] above 20 µM.

Consider `CCC[C@H](NC(=O)[C@@H]1[C@H]2CCC[C@H]2CN1C(=O)[C@@H](NC(=O)[C@@H](NC(=O)c1cnccn1)C1CCCCC1)C(C)(C)C)C(=O)C(=O)NC1CC1` [TELAPREVIR], for which, in the series with Hepatitis C virus, the concentration for a half-maximal effect (EC50) is 0.36 µM. The half-maximal cytotoxic concentration (CC50) at 72 h in series [1] is above 20 µM.

For the molecule `O=C(NC1CC1)c1c(NO)cc(-c2ccc(Cl)cc2)oc1=O`, in the series with Hepatitis C virus, the EC50 is 2.9 µM. In series [1], this molecule gave a 50% cytotoxic concentration (CC50) at 72 h of 12.8 µM.

With `O=C(Nc1cccc(C(F)(F)F)c1)c1c(NO)cc(-c2ccccc2)oc1=O`, the EC50 in the series on Hepatitis C virus came to 1.2 µM. This molecule showed a half-maximal cytotoxic concentration (CC50) at 72 h in series [1] of 19 µM.

In the case of `O=C(Nc1ccc(Cl)cc1)c1c(NO)cc(-c2cccs2)oc1=O`, the EC50 with Hepatitis C virus is 3.8 µM. The cytotoxic concentration (CC50) at 72 h in series [1] is above 20 µM.

Molecule `O=C(Nc1ccc(Br)cc1)c1c(NCCO)cc(-c2ccc(Br)cc2)oc1=O` gave an EC50 in the series with Hepatitis C virus of 14.4 µM. This molecule returned a CC50 at 72 h in series [1] above 20 µM.

`CONc1cc(-c2ccc(C)cc2)oc(=O)c1C(=O)NCCCO` came in with an EC50 in the series on Hepatitis C virus above 100 µM. This molecule registered a CC50 at 72 h in series [1] above 100 µM.

As to `O=C(Nc1ccccc1O)c1c(NCCO)cc(-c2ccccc2)oc1=O`, in the series with Hepatitis C virus, the EC50 is above 20 µM. In series [1], this molecule registered a half-maximal cytotoxic concentration (CC50) at 72 h above 20 µM.

On to `O=C(Nc1ccc(Br)cc1)c1c(NCCO)cc(-c2cccc(Br)c2)oc1=O`, for which it took 13 µM to reach a half-maximal effect in the series with Hepatitis C virus (EC50). In series [1], this molecule registered a 50% cytotoxic concentration (CC50) at 72 h above 20 µM.

In the series with Hepatitis C virus, `CCOc1ccccc1NC(=O)c1c(NCCO)cc(-c2cccs2)oc1=O` came in with a concentration giving a half-maximal response (EC50) of 5.1 µM. The same molecule gave a CC50 at 72 h in series [1] of 10 µM.

In the series on Hepatitis C virus, `O=C(Nc1ccc(Cl)cc1)c1c(NCCO)cc(-c2ccc(Br)cc2)oc1=O` had an EC50 of 10 µM. The same molecule gave a cytotoxic concentration (CC50) at 72 h in series [1] above 20 µM.

Turning to `Nc1ccccc1NC(=O)c1c(NO)cc(-c2cccs2)oc1=O`, the half-maximal effective concentration (EC50) with Hepatitis C virus is 0.25 µM. The molecule also returned a CC50 at 72 h in series [1] above 20 µM.

For the molecule `O=C(NC1CCCCC1)c1c(NO)cc(-c2ccc(Cl)cc2)oc1=O`, a half-maximal response with Hepatitis C virus (EC50) required 2.2 µM. Further, the midpoint of cytotoxicity in series [1], the CC50 at 72 h, lay at 8.8 µM.

Turning to `Cc1ccc(NC(=O)c2c(NO)cc(-c3cccs3)oc2=O)cc1`, the midpoint of the response in the series on Hepatitis C virus, the EC50, lay at 0.39 µM. The same molecule came in with a half-maximal cytotoxic concentration (CC50) at 72 h in series [1] above 20 µM.

Regarding `Nc1ccccc1NC(=O)c1c(NO)cc(-c2ccccc2)oc1=O`, the concentration giving a half-maximal response (EC50) in the series with Hepatitis C virus was 0.48 µM. In series [1], the half-maximal cytotoxic concentration (CC50) at 72 h was above 20 µM.

`O=C(Nc1ccccc1)c1c(NO)cc(-c2cccs2)oc1=O`: the response with Hepatitis C virus was half-maximal at 1.3 µM (EC50). This molecule also displayed a CC50 at 72 h in series [1] above 20 µM.

As to `CCOc1ccccc1NC(=O)c1c(NCCO)cc(-c2ccc(Br)cc2)oc1=O`, the EC50 with Hepatitis C virus was above 20 µM. For the same molecule, the CC50 at 72 h in series [1] is above 20 µM.

`O=C(Nc1ccc(F)cc1)c1c(NCCO)cc(-c2cccc(Br)c2)oc1=O` yielded a 50% effective concentration (EC50) with Hepatitis C virus of 5.5 µM. The same molecule gave a CC50 at 72 h in series [1] above 20 µM.

Consider `Cc1cccc(NC(=O)c2c(NO)cc(-c3cccs3)oc2=O)c1`, for which a half-maximal effect with Hepatitis C virus (EC50) was put at 0.47 µM. The CC50 at 72 h in series [1] is above 20 µM.

Take `COc1cccc(NC(=O)c2c(NCCO)cc(-c3ccc(Br)cc3)oc2=O)c1`: the concentration for a half-maximal effect (EC50) in the series with Hepatitis C virus was above 20 µM. Further, in series [1], the 50% cytotoxic concentration (CC50) at 72 h is above 20 µM.

`Cc1ccccc1NC(=O)c1c(NO)cc(-c2cccs2)oc1=O` had an EC50 with Hepatitis C virus of 0.59 µM. This molecule came in with a CC50 at 72 h in series [1] above 20 µM.

Consider `O=C(Nc1cccc(C(F)(F)F)c1)c1c(NO)cc(-c2cccs2)oc1=O`, for which the EC50 in the series on Hepatitis C virus was found to be 1.8 µM. Further, in series [1], the CC50 at 72 h turned out to be 11 µM.

On to `COc1ccc(-c2cc(NO)c(C(=O)NC3CCCCC3)c(=O)o2)cc1`, for which a half-maximal effect in the series on Hepatitis C virus (EC50) was put at 4.1 µM. In addition, the 50% cytotoxic concentration (CC50) at 72 h in series [1] amounted to 13.9 µM.

Take `COc1ccccc1NC(=O)c1c(NCCO)cc(-c2ccc(Br)cc2)oc1=O`: the half-maximal effective concentration (EC50) in the series on Hepatitis C virus is above 20 µM. Also, the CC50 at 72 h in series [1] is above 20 µM.

In turn, `O=C(NCCBr)c1c(NCCO)cc(-c2cccs2)oc1=O` returned a half-maximal effective concentration (EC50) with Hepatitis C virus of 15 µM. The same molecule returned a 50% cytotoxic concentration (CC50) at 72 h in series [1] above 20 µM.

`O=C(Nc1ccccc1O)c1c(NO)cc(-c2ccccc2)oc1=O` gave a concentration giving a half-maximal response (EC50) in the series on Hepatitis C virus of 1.7 µM. In addition, in series [1], the midpoint of cytotoxicity, the CC50 at 72 h, lay at 14 µM.

As for `COc1ccccc1NC(=O)c1c(NO)cc(-c2ccccc2)oc1=O`, the 50% effective concentration (EC50) with Hepatitis C virus was determined as 0.35 µM. The same molecule showed a 50% cytotoxic concentration (CC50) at 72 h in series [1] above 20 µM.

Molecule `COc1ccccc1NC(=O)c1c(NCCO)cc(-c2cccc(Br)c2)oc1=O` had a half-maximal effective concentration (EC50) with Hepatitis C virus of 6 µM. Besides, the CC50 at 72 h in series [1] was above 20 µM.

`COc1ccc(NC(=O)c2c(NCCO)cc(-c3ccc(Br)cc3)oc2=O)cc1` showed an EC50 in the series on Hepatitis C virus of 14 µM. Moreover, the CC50 at 72 h in series [1] is above 20 µM.

For `O=C(NC1CCCCC1)c1c(NO)cc(-c2ccc(F)cc2)oc1=O`, it took 3.2 µM to reach a half-maximal effect with Hepatitis C virus (EC50). In series [1], this molecule had a CC50 at 72 h of 11.4 µM.

`CCOc1ccccc1NC(=O)c1c(NCCO)cc(-c2cccc(Br)c2)oc1=O` gave a concentration for a half-maximal effect (EC50) with Hepatitis C virus above 20 µM. Besides, in series [1], the cytotoxic concentration (CC50) at 72 h was above 20 µM.

`O=C(NC1CCCCC1)c1c(NO)cc(-c2ccccc2)oc1=O` gave a 50% effective concentration (EC50) in the series on Hepatitis C virus of 2.3 µM. Moreover, the CC50 at 72 h in series [1] was 10.5 µM.

Consider `COc1ccccc1NC(=O)c1c(NCCO)cc(-c2cccs2)oc1=O`, for which the EC50 with Hepatitis C virus is above 20 µM. The half-maximal cytotoxic concentration (CC50) at 72 h in series [1] is above 20 µM.

In the case of `COc1cccc(NC(=O)c2c(NO)cc(-c3ccccc3)oc2=O)c1`, the EC50 in the series with Hepatitis C virus stood at 0.63 µM. Also, the cytotoxic concentration (CC50) at 72 h in series [1] is above 20 µM.

For the molecule `Cc1ccc(-c2cc(NO)c(C(=O)NC3CCCCC3)c(=O)o2)cc1`, in the series on Hepatitis C virus, it took 5 µM to reach a half-maximal effect (EC50). The molecule also showed a cytotoxic concentration (CC50) at 72 h in series [1] of 10.1 µM.

As for `O=C(Nc1ccc(Br)cc1)c1c(NO)cc(-c2cccs2)oc1=O`, the half-maximal effective concentration (EC50) in the series on Hepatitis C virus was determined as 6 µM. The molecule further showed a cytotoxic concentration (CC50) at 72 h in series [1] above 20 µM.

Turning to `O=C(Nc1ccccc1)c1c(NCCO)cc(-c2cccc(Br)c2)oc1=O`, the concentration giving a half-maximal response (EC50) in the series on Hepatitis C virus is above 20 µM. The molecule also displayed a CC50 at 72 h in series [1] above 20 µM.

For `CCOc1ccccc1NC(=O)c1c(NCCO)cc(-c2ccccc2)oc1=O`, the EC50 in the series with Hepatitis C virus was above 20 µM. The molecule also yielded a CC50 at 72 h in series [1] above 20 µM.

The molecule `O=C(Nc1cc([N+](=O)[O-])ccc1O)c1c(NO)cc(-c2ccccc2)oc1=O` came in with an EC50 in the series on Hepatitis C virus of 3.5 µM. In series [1], the CC50 at 72 h was above 20 µM.

For `COc1ccc(NC(=O)c2c(NO)cc(-c3cccs3)oc2=O)cc1`, the concentration giving a half-maximal response (EC50) in the series with Hepatitis C virus came out at 0.2 µM. Also, in series [1], the CC50 at 72 h was above 20 µM.

`CCOc1ccccc1NC(=O)c1c(NO)cc(-c2ccccc2)oc1=O` displayed a half-maximal effective concentration (EC50) in the series on Hepatitis C virus of 1.1 µM. Also, the CC50 at 72 h in series [1] was above 20 µM.

In the series on Hepatitis C virus, `O=C(NC1CC1)c1c(NO)cc(-c2ccc(F)cc2)oc1=O` displayed an EC50 of 3.3 µM. Further, the cytotoxic concentration (CC50) at 72 h in series [1] is above 20 µM.

In the series on Hepatitis C virus, `COc1cccc(NC(=O)c2c(NCCO)cc(-c3cccs3)oc2=O)c1` gave a concentration giving a half-maximal response (EC50) above 20 µM. The same molecule had a CC50 at 72 h in series [1] above 20 µM.

In the series on Hepatitis C virus, `O=C(NCCO)c1c(N2CCCCC2)cc(-c2ccc(F)cc2)oc1=O` had a 50% effective concentration (EC50) above 100 µM. In series [1], this molecule had a CC50 at 72 h above 100 µM.

In turn, `O=C(Nc1ccc(Cl)cc1)c1c(NCCO)cc(-c2cccc(Br)c2)oc1=O` showed a 50% effective concentration (EC50) in the series on Hepatitis C virus of 7.1 µM. In series [1], this molecule showed a cytotoxic concentration (CC50) at 72 h of 17 µM.
